Source: PubChem BioAssay AID624025 (Broad Institute, 2012)
“And” between values parts separate entries of the source, which are not always exact repeats. Identical values can stand only once. The source made the active and inactive calls.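 Rule for the calls: active = compounds whose fitted half-maximal growth inhibition dose lies at or below twice the top tested dose; inconclusive = flat curve with 30 to 70% growth loss, or bad fit; inactive = the rest.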

System: not listed separately
Assay: yeast proliferation reduction, glucose carbon source – OD600, powder samples, set 4, dose response (AID 624025)
Conditions: S. cerevisiae growth in glucose, OD600, 48 h; at 3 µM (top of the series)
Procedure, shortened: (§1)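 Incubation: 48 h static incubation at 30 °C, humidified. Material: Saccharomyces cerevisiae yeast cells, growth in glucose medium. Signal: optical density at 600 nm. Doses: pin-transferred compounds.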

Structure (SMILES) | activity change, negative = inhibition
CCOC(=O)N1C(=O)C2(CCCCC2)N(c2ccccc2)C1=S | -5.67% (inactive)
CCOC(=O)N1C(=O)C2(CCCCC2)N(c2ccc(C)cc2)C1=S | -14.8% (inactive) and -15% (inactive)
C/C=C/[C@@H]1[C@H]2C[C@@H](C)CC[C@@H]2C(C)=C[C@H]1C(=O)c1c(O)c(-c2ccc(O)cc2)c[nH]c1=O | -15.3% (inactive)
CCOC(=O)N1C(=O)C2(CCCCC2)N(c2ccc(Cl)cc2)C1=S | 0.052% (inactive)
CCOC(=O)N1C(=O)C2(CCCCC2)N(c2ccc(F)cc2)C1=S | -7.11% (inactive)
CCOC(=O)N1C(=O)C2(CCCCC2)N(c2ccc(C#N)cc2)C1=S | -20.2% (inactive)
CCOC(=O)N1C(=O)C2(CCCCC2)N(c2cccc(C)c2)C1=S | -12.2% (inactive)

System: S. cerevisiae growth in glucose, OD600, 48 h
Assay: as above
Conditions: not given
Procedure, shortened: as §1

Structure (SMILES) | AC50 [nM]
CC1/C=C/C=C\C=C\C=C\C=C\C=C\C=C\C(O[C@H]2OC(C)C(O)C(N)C2O)CC2OC(O)(CC(O)CC(O)C(O)CCC(O)CC(O)CC(=O)OC(C)C(C)C1O)CC(O)C2C(=O)O (stereo partly drawn) | 527
